Active and inactive are the calls of the source. The calls are words filed in the database; no cut-off is given here.
Tests used:
[1] = tested on: MCF7; experiment: Antiproliferative activity against human MCF7 cells assessed as inhibition of cell growth at 4 to 10 uM incubated for 72 hrs by MTT assay; assay type: functional, cell-based; details: dose 4-10 µM
In short: (§1)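 Cells seeded at 1–4 × 10^4 cells/mL in RPMI 1640 with 10% FBS and 1 mM HEPES, 37 °C, 5% CO2. After 24 h, compounds added at various concentrations for 72 h; controls received 0.1% DMSO. Viable cells measured by MTT. Percent net growth calculated relative to control, correcting for initial absorbance. Mean ± SD (n = 3).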

[2] = tested on: PC-3; experiment: Antiproliferative activity against human PC-3 cells assessed as inhibition of cell growth at 4 to 10 uM incubated for 72 hrs by MTT assay; assay type: functional, cell-based; details: dose 4-10 µM; in short: as §1
[3] = tested on: MCF7; experiment: Antiproliferative activity against human MCF7 cells assessed as inhibition of cell growth at 4 uM incubated for 72 hrs by MTT assay; assay type: functional; in short: as §1
[4] = tested on: PC-3; experiment: Antiproliferative activity against human PC-3 cells assessed as inhibition of cell growth incubated for 72 hrs by MTT assay; assay type: functional, cell-based; details: dose 1-10 µM; in short: as §1
[5] = tested on: MCF7; experiment: Antiproliferative activity against human MCF7 cells assessed as inhibition of cell growth incubated for 72 hrs by MTT assay; assay type: functional, cell-based; details: dose 1-10 µM; in short: as §1
[6] = tested on: MCF7; experiment: Antiproliferative activity against human MCF7 cells assessed as inhibition of cell growth at 10 uM incubated for 72 hrs by MTT assay; assay type: functional; in short: as §1
[7] = tested on: PC-3; experiment: Antiproliferative activity against human PC-3 cells assessed as inhibition of cell growth at 1 uM incubated for 72 hrs by MTT assay; assay type: functional; in short: as §1
[8] = tested on: MCF7; experiment: Antiproliferative activity against human MCF7 cells assessed as inhibition of cell growth at 1 to 10 uM incubated for 72 hrs by MTT assay; assay type: functional, cell-based; details: dose 1-10 µM; in short: as §1
[9] = tested on: PC-3; experiment: Antiproliferative activity against human PC-3 cells assessed as inhibition of cell growth at 1 to 10 uM incubated for 72 hrs by MTT assay; assay type: functional, cell-based; details: dose 1-10 µM; in short: as §1
[10] = tested on: MCF7; experiment: Effect on Bcl-2 protein expression in human MCF7 cells at 10 uM incubated for 72 hrs by immunoblotting analysis; assay type: functional, cell-based
In short: (§2)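 Cells seeded at 2 × 10^4 cells/mL and grown 24 h, then given 10 μM compound or DMSO for 72 h. Whole-cell lysates prepared in NP40 buffer (25 mM Tris-HCl pH 8, 150 mM NaCl, 0.5% NP40, NaF, Na3VO4, protease inhibitors), quantified by BCA. Lysates run on SDS-PAGE and blotted. Probed for Bcl-2, Bcl-xL, ERK/p-ERK, Akt/p-Akt and β-actin. Control set to 1.0; mean ± SD (n = 3).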

[11] = tested on: MCF7; experiment: Inhibition of Akt phosphorylation in human MCF7 cells assessed as decrease in phosphorylated Akt level at 10 uM incubated for 72 hrs by immunoblotting analysis; assay type: cell-based; in short: as §2
[12] = tested on: MCF7; experiment: Induction of autophagy in human MCF7 cells assessed as increase in LC3-II protein expression at 10 uM incubated for 72 hrs by immunoblotting analysis relative to control; assay type: functional
In short: (§3)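 Cells seeded at 2 × 10^4 cells/mL and grown 24 h at 37 °C in 5% CO2 in RPMI 1640 with 10% FBS and 1 mM HEPES. They were then treated 72 h with compound at 10 μM or with DMSO control. Whole-cell lysates were made in NP40 buffer, protein measured by BCA, and samples run on SDS-PAGE. LC3 was probed with β-actin as loading control. Control was set to 1.0; mean ± SD, n = 3.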

[13] = biological target: T1, Retinoic acid receptor RXR-alpha (Homo sapiens) (UniProt P19793); experiment: Agonist activity at human RXR-alpha assessed as receptor transactivation at 500 to 20000 nM incubated for 24 hrs by luciferase reporter gene assay; details: dose 500-20000 nM
T1 sequence (whole entry): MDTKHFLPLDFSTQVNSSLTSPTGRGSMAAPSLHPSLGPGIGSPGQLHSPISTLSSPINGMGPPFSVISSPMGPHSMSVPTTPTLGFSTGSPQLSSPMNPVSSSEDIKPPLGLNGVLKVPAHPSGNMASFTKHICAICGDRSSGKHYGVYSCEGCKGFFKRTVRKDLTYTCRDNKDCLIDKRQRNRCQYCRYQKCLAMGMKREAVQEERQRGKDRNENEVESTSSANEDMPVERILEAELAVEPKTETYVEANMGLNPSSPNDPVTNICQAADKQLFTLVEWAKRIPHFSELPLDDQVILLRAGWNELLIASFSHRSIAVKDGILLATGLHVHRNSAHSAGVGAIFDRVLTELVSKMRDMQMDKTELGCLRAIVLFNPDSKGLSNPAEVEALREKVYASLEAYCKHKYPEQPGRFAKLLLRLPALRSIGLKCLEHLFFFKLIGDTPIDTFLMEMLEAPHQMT
In short: (§4)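 INDIGO RARα or RXRα reporter cells seeded, then medium containing compound added (0.5, 1, 4, 10, 20 μM); 24 h at 37 °C. Medium removed, luciferase detection reagent added, light emission read. 9-cis-retinoic acid (0.5–500 nM) served as positive control. Three replicate wells per vehicle control; mean ± SD (n = 3).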

[14] = tested on: PC-3; experiment: Effect in Bcl-2 protein expression in human PC-3 cells at 10 uM incubated for 72 hrs by immunoblotting analysis; assay type: functional, cell-based; in short: as §2
[15] = tested on: PC-3; experiment: Effect in Bcl-xL protein expression in human PC-3 cells at 10 uM incubated for 72 hrs by immunoblotting analysis; assay type: functional, cell-based; in short: as §2
[16] = tested on: PC-3; experiment: Induction of cell cycle arrest in human PC-3 cells at 10 uM incubated for 24 hrs by propidium iodide staining based flow cytometry; assay type: functional
In short: (§5)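 Cells seeded at 2 × 10^4 cells/mL and grown 24 h, then given 10 μM compound or DMSO for 24 h. Harvested cells fixed in 70% ethanol at 4 °C overnight, washed twice with PBS, and treated with 100 μg/mL RNase A (37 °C, 30 min). Stained with 10 μg/mL propidium iodide; cell cycle analysed by flow cytometry.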

[17] = tested on: MCF7; experiment: Effect in Bcl-xL protein expression in human MCF7 cells at 10 uM incubated for 72 hrs by immunoblotting analysis; assay type: functional, cell-based; in short: as §2
[18] = tested on: PC-3; experiment: Induction of autophagy in human PC-3 cells assessed as increase in LC3-II protein expression at 10 uM incubated for 72 hrs by immunoblotting analysis relative to control; assay type: functional; in short: as §3
[19] = tested on: MCF7; experiment: Induction of cell cycle arrest in human MCF7 cells at 10 uM incubated for 24 hrs by propidium iodide staining based flow cytometry; assay type: functional; in short: as §5
[20] = tested on: PC-3; experiment: Antiproliferative activity against human PC-3 cells assessed as inhibition of cell growth at 10 uM incubated for 72 hrs by MTT assay; assay type: functional; in short: as §1
[21] = tested on: MCF7; experiment: Induction of apoptosis in human MCF7 cells assessed as accumulation of cells at subG1 phase at 10 uM incubated for 24 hrs by propidium iodide staining based flow cytometry; assay type: functional, cell-based; in short: as §5
[22] = tested on: PC-3; experiment: Antiproliferative activity against human PC-3 cells assessed as inhibition of cell growth at 4 uM incubated for 72 hrs by MTT assay; assay type: functional; in short: as §1
[23] = biological target: T2, Retinoic acid receptor alpha (Homo sapiens) (UniProt P10276); experiment: Agonist activity at human RAR-alpha assessed as receptor transactivation at 500 to 20000 nM incubated for 24 hrs by luciferase reporter gene assay; details: dose 500-20000 nM; in short: as §4
T2 sequence (whole entry): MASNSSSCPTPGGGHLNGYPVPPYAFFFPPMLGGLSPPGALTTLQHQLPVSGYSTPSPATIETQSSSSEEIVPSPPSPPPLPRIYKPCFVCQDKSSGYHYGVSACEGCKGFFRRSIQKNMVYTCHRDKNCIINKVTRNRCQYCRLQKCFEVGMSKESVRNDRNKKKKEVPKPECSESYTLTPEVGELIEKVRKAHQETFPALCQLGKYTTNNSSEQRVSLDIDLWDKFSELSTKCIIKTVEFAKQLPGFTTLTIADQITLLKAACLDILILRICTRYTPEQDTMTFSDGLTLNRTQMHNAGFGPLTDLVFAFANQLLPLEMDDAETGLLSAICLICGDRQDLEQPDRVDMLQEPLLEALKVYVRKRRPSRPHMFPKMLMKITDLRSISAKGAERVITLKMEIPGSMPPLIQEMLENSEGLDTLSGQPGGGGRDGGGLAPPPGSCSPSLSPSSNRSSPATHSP

[24] = tested on: PC-3; experiment: Induction of apoptosis in human PC-3 cells assessed as accumulation of cells at subG1 phase at 10 uM incubated for 24 hrs by propidium iodide staining based flow cytometry; assay type: functional, cell-based; in short: as §5
[25] = tested on: PC-3; experiment: Inhibition of Akt phosphorylation in human PC-3 cells assessed as decrease in phosphorylated Akt level at 10 uM incubated for 72 hrs by immunoblotting analysis; assay type: cell-based; in short: as §2
[26] = tested on: PC-3; experiment: Inhibition of ERK phosphorylation in human PC-3 cells at 10 uM incubated for 72 hrs by immunoblotting analysis; assay type: cell-based; in short: as §2
[27] = tested on: MCF7; experiment: Inhibition of ERK phosphorylation in human MCF7 cells at 10 uM incubated for 72 hrs by immunoblotting analysis; assay type: cell-based; in short: as §2

SMILES: O=C(O)CCCCCCC(=O)Nc1ccc(O)cc1
- Activity [1]: Active
- Activity [2]: inactive
- inhibition at 4 µM [3]: 30%

SMILES: CCCCCCCCCCNc1ccc(O)cc1
- Activity [4]: Dose-Dependent Effect
- Activity [5]: Dose-Dependent Effect
- inhibition at 10 µM [6]: 51%
- inhibition at 1 µM [7]: 65%
- inhibition at 4 µM [3]: 31%

SMILES: COC(=O)CCCCCCCCCNc1ccc(O)cc1
- Activity [8]: inactive

SMILES: O=C(O)CCCCCCCCCNc1ccc(O)cc1
- Activity [9]: inactive
- Activity [8]: inactive

SMILES: O=C(O)CCCCCCCCCCCNc1ccc(O)cc1
- Activity [9]: inactive
- Activity [8]: inactive

SMILES: O=C(O)CCCCCCCCCCC(=O)Nc1ccc(O)cc1
- Activity [10]: inactive
- inhibition [11]: Active
- fold change (FC) [12]: 1.6
- Activity [13]: inactive
- Activity [14]: inactive
- Activity [15]: inactive
- Activity [16]: inactive
- Activity [17]: inactive
- fold change (FC) [18]: 1.5
- Activity [19]: inactive
- inhibition at 10 µM [20]: 70%
- Activity [21]: inactive
- inhibition at 4 µM [22]: 54%
- Activity [23]: inactive
- Activity [1]: Active
- Activity [24]: inactive
- inhibition [25]: 35%
- inhibition at 4 µM [3]: 40%
- inhibition [26]: inactive
- inhibition [27]: inactive

SMILES: CCCCCCCCNc1ccc(O)cc1
- Activity [4]: Dose-Dependent Effect
- Activity [5]: Dose-Dependent Effect
- inhibition at 10 µM [6]: 45%
- inhibition at 1 µM [7]: 33%
- inhibition at 4 µM [3]: 14%

SMILES: CCCCCCCCCCCCNc1ccc(O)cc1
- Activity [4]: Dose-Dependent Effect
- Activity [5]: Dose-Dependent Effect
- inhibition at 10 µM [6]: 73%
- inhibition at 1 µM [7]: 91%
- inhibition at 4 µM [3]: 61%

SMILES: COC(=O)CCCCCCCCCCCNc1ccc(O)cc1
- inhibition at 10 µM [20]: 10%
- Activity [8]: inactive

SMILES: CC1=C(/C=C/C(C)=C/C=C/C(C)=C/C(=O)O)C(C)(C)CCC1 [TRETINOIN]
- inhibition at 4 µM [22]: 18%
- inhibition at 4 µM [3]: 37%

SMILES: COC(=O)CCCCCCCNc1ccc(O)cc1
- Activity [8]: inactive

SMILES: COC(=O)CCCCCCCCCCC(=O)Nc1ccc(O)cc1
- inhibition at 10 µM [20]: 10%
- Activity [8]: inactive

SMILES: O=C(O)CCCCCCCNc1ccc(O)cc1
- Activity [9]: inactive
- Activity [8]: inactive

SMILES: COC(=O)CCCCCCCCC(=O)Nc1ccc(O)cc1
- Activity [8]: inactive

SMILES: CCCCCCCCCC(=O)Nc1ccc(O)cc1
- inhibition at 10 µM [20]: 43%
- Activity [1]: inactive
- Activity [2]: Active

SMILES: O=C(O)CCCCCCCCC(=O)Nc1ccc(O)cc1
- Activity [1]: Active
- Activity [2]: inactive
- inhibition at 4 µM [3]: 28%

SMILES: CCCCCCCCCCCC(=O)Nc1ccc(O)cc1
- inhibition at 10 µM [20]: 24%
- Activity [1]: inactive
- Activity [2]: Active

SMILES: COC(=O)CCCCCCC(=O)Nc1ccc(O)cc1
- Activity [8]: inactive

SMILES: CCCCCCCC(=O)Nc1ccc(O)cc1
- inhibition at 10 µM [20]: 45%
- Activity [1]: inactive
- Activity [2]: Active

Source: ChEMBL document CHEMBL5260861, “Examination of aminophenol-containing compounds designed as antiproliferative agents and potential atypical retinoids” (2023)
